Compounds with a hit are over-represented: about 3% of the library has one in this group of screens.
HTR1E agonist: activates the human 5-HT1E serotonin receptor; activation, % at 6 µM; actives 0.69% (n = 65,000); CHO 5-HT1E Ga15 NFAT-bla reporter, FRET; 0% DMSO wells, 100% control agonist wells; P28566;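 active = activation above a set limit, the screen-wide mean activation plus 3 SD, cut at about 8.5% in these data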;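 note: 100% = positive control agonist at 1 µM giving full maximal response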
S1P3 ag: S1P3 (human) receptor agonism; Q99500; S1P3 NFAT-BLA reporter cells, FRET ratio; relative to 1 µM S1P, basal subtracted; activation, % at 4.5 µM; actives 0.1% (n = 60,000); AID 373;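 active = activation above the screen-wide mean plus 3 SD, cut at about 4.5% in these data, passing the limit was not always enough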
Target sequence (Q99500 whole entry, looked up): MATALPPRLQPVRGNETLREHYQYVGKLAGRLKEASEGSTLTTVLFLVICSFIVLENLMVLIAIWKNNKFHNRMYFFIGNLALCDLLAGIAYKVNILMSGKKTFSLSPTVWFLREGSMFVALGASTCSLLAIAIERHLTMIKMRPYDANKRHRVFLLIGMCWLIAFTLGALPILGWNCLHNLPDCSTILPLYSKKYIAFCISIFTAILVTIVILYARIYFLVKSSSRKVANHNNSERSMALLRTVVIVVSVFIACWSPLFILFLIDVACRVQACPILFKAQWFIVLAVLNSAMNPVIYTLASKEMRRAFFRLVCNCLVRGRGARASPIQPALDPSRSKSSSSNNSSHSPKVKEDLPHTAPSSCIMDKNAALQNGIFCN
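Measure – % activation relative to 1 µM S1P (100%), per plate · System – stable CHO line with human S1P3, Gα16, NFAT-BLA reporter · Timing – cells plated overnight, compound 4 h 37 °C, substrate 2 h RT · Technique – fluorescent BLA substrate, ex 405 nm, em 460/535 nm ratio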
5HT1a antag: blocks the human serotonin 5-HT1a receptor; P08908; CHO 5-HT1a Ga15 NFAT-bla reporter, antagonist mode; inhibition, % at 10 µM; actives 0.68% (n = 62,000); AID 612;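 active = inhibition above the mean of all tested compounds plus 3 SD, cut at about 43% in these data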;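 note: receptor stimulated by 5-CT agonist at 100 nM near EC80; beta-lactamase reporter measured by ratiometric fluorescence of a cleavable substrate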
HTR1E antagonist: antagonists of human 5-HT1E serotonin receptor; CHO 5-HT1E Ga15 NFAT-bla reporter, FRET, antagonist; inhibition, % at 6 µM; actives 0.99% (n = 65,000);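 active = inhibition above a set limit, the mean inhibition across every tested compound plus 3 SD, cut at about 29% in these data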;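 note: signal is the 460 over 535 nm emission ratio of beta-lactamase substrate; 0% = agonist plus DMSO wells and 100% = wells without agonist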
S1P1 ag pot: activates or potentiates agonism at human S1P1 receptor; S1P1 CRE-bla cells, forskolin, beta-lactamase FRET, potentiator mode; S1P1 agonist co-added at EC20, 2 nM; 100% = saturating reference agonist, 0% = basal; P21453; activation, % at 9.5 µM; actives 0.57% (n = 56,000);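 active = activation above a cutoff set at the mean activation of all tested compounds plus 3 SD, cut at about 54% in these data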;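 note: forskolin at 4 µM as EC80 and the EC20 agonist is SEW2871; 100% = SEW2871 at its EC100 plus forskolin at EC80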
5HT1a ag: activates the human 5-HT1a serotonin receptor; actives 0.56% (n = 65,000); P08908; CHO 5-HT1a Ga15 NFAT-bla reporter, FRET ratio; 0% basal, 100% maximal reference agonist; AID 567; activation, % at 10 µM;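 active = activation above the screen-wide mean activation plus 3 SD, cut at about 19% in these data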;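 note: 0% = DMSO wells and 100% = 5-CT at EC100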
* marks the source's active call; other numbers are inactive results; · = no result given.

SMILES	HTR1E agonist	S1P3 ag	5HT1a antag	HTR1E antagonist	S1P1 ag pot	5HT1a ag
CCOC(=O)CSc1nc2c(sc(=S)n2Cc2ccco2)c(=O)n1-c1ccc(F)cc1	0	·	50*	11	·	0
CCCN=Cc1sc2ccc(OCC)cc2c1O	35*	-2	26	9	-5	-3
CC(C)Oc1cccc(C(=O)Nc2ccccc2N2CCOCC2)c1	-1	-1	4	32*	11	1
CN1CCN(c2nc(-c3cccnc3)nc3ccccc23)CC1	42*	-1	10	-3	-51	1
O=C1C(Cl)=C(N2CCCCC2)C(=O)N1c1ccccc1	-1	-2	17	-6	8	0
Cc1cc(C(F)(F)F)nc(Nc2nc(C)c3ccccc3n2)n1	-1	-1	-5	0	-11	-2
Cc1cccc(C)c1NC(=O)Cn1c(=O)n(CCCC(=O)NCc2ccco2)c(=O)c2sccc21	-1	0	13	3	-2	1
COC(=O)c1sc(NC(=O)c2cnccn2)c(C(=O)OC)c1C	-1	-1	-4	0	-1	-4
COc1ccc2c(c1OC)C(=O)NC(C)=C(C(=O)OC(C)(C)C)C2O (stereo not given)	0	-1	7	-4	-22	-5
Cc1cc(=O)oc2cc(OCC(=O)N3CCCC(C)C3)ccc12 (stereo not given)	0	-2	-2	-7	14	-1
CCCCn1nc(NC(=O)c2cccs2)c2cc3cc(OC)ccc3nc21	4	1	0	20	-1	22*
CCOC(=O)c1cnc(-n2nc(C)cc2C)nc1NC1CCCCC1	0	-2	48*	11	110*	0
CSc1nc2ccc(NC(=O)C3CC(=O)N(Cc4ccco4)C3)cc2s1 (stereo not given)	0	·	4	10	·	-1
CC(=O)Nc1ccc(SCC(=O)c2cc(C)n(Cc3cccs3)c2C)cc1	-1	0	2	11	13	-2
O=C1NC(Cc2c[nH]c3ccccc23)C(=O)N1CCOc1ccccc1 (stereo not given)	0	-1	7	4	-1	-2
Cc1sc2nc(C(C)Nc3ccccc3N3CCOCC3)[nH]c(=O)c2c1C (stereo not given)	0	0	1	-8	-18	0
N=c1c(S(=O)(=O)c2ccc(Cl)cc2)cc2c(=O)n3ccccc3nc2n1CCN1CCOCC1	8	1	-51	0	-32	24*
COC(=O)c1cc2sc(Cl)cc2n1CC(=O)Nc1cccc(SC)c1	-1	-1	48*	-1	26	-5
COc1ccc(OC)c(N(CC(=O)Nc2ccc3c(c2)OCCO3)S(C)(=O)=O)c1	0	0	-4	-46	·	2
Cc1ccc(-c2cc(-c3ccc(Cl)cc3)c(C#N)c(N)n2)o1	0	5.9*	-5	-2	-216	4
O=C(NCc1ccco1)c1ccccc1Nc1ccc(F)cc1	-2	·	40	29*	·	-3
N#Cc1cc2c(=O)n3ccccc3nc2n(CCN2CCOCC2)c1=O	28*	0	-5	-5	-36	4
CCCOc1ccc2nc(NC(=O)OC)[nH]c2c1	0	-4	·	73*	-3	-2
CCOC(=O)C1=C(c2ccccc2)N2CCN=C2S1	-1	0	14	15	18	-3
CCCN(CCC)CCNc1c(N2CCN(C(=O)OCC)CC2)c(=O)c1=O	-1	0	-8	2	0	-4
SMILES	HTR1E agonist	S1P3 ag	5HT1a antag	HTR1E antagonist	S1P1 ag pot	5HT1a ag
CCCn1c(Nc2nc3ccccc3n2C)nc2ccccc21	-1	1	59*	54*	-162	1
Cc1cc(C(=O)CSc2nnc(-c3ccncc3)n2-c2ccccc2)c(C)n1C	0	0	-4	8	97*	0
CCc1nnc(NC(=O)CSc2nnc(CNc3ccc(Cl)cc3)o2)s1	0	-1	2	5	1	-3
COc1ccc2nc(C)c(C(=O)OCCN(C)C)cc2c1	0	-1	13	8	-4	-3
CC1Cc2ccccc2N1S(=O)(=O)c1cccs1 (stereo not given)	0	-1	-2	-2	-16	-2
CCOc1cccc(C(=O)Nc2ccccc2N2CCN(C(=O)C(C)C)CC2)c1	0	-2	3	7	15	-2
N#Cc1ccc(NC(=O)Nc2ccc(Cl)cc2)cc1	0	0	42	14	129*	-2
O=C(NCCc1c[nH]c2ccccc12)c1ccc(S(=O)(=O)NCc2ccco2)cc1	13*	·	7	10	·	1
O=C(N1CCC(O)(c2cccnc2)CC1)C12CC3CC(CC(C3)C1)C2	-1	-1	-10	-7	17	-4
Cc1cccc(N=c2oc3cc(O)ccc3cc2C(N)=O)c1	24*	2	-190	-15	-105	64*
Cc1cc(C(C)(C)C)cc(C)c1CC1=NCCN1	89*	-4	·	-3	18	43*
COc1ccccc1N1CCN(CCCC(=O)c2ccc(F)cc2)CC1	3	-2	93*	11	-10	4
COc1ccc(OC)c(C(=O)c2ccc(C(=O)N3CCCCC3)cc2)c1	0	-3	0	8	-19	25*
COc1ccc(N=c2oc3cc(O)ccc3cc2C(=O)NCC2CCCO2)c(OC)c1 (stereo not given)	19*	2	-119	-13	-71	70*
Cn1c(=O)cc(OCC(=O)NCCCN2CCN(c3ccccc3F)CC2)c2ccccc21	6	-1	61*	2	3	5
O=C(c1ccccc1)c1cc2ccccc2o1	0	-1	-10	-6	-23	-2
O=c1[nH]cnc2cc(-c3ccccc3)sc12	0	-3	·	8	10	-1
COc1ccccc1N1CCN(Cc2ccsc2)CC1	21*	0	29	0	-8	40*
Cc1nc(SCC#N)c2c(C)c(C)sc2n1	2	0	19	35*	-43	1
CNC(=O)CCC(=O)Nc1ccc(C(=O)OC)cc1	0	0	1	-6	·	0
CCN(CCNC(=O)c1cc(C)nn1-c1ccccc1)c1ccccc1	1	-1	16	-1	-13	-3
C=CCn1c(=O)c(C(=O)Nc2nnc(C)s2)c(O)c2ccccc21	0	0	1	-7	-9	-6
O=C(Nc1nnc(-c2ccccc2Cl)o1)c1cccnc1	0	0	7	8	10	3
CC1CCCCC1n1c(=S)[nH]c2ccccc2c1=O (stereo not given)	11*	·	-8	5	·	2
Cc1nnc(NCc2ccncc2)c2ccccc12	1	-1	5	-5	-8	88*
CCOc1ccc(NC2=NC(C(=O)NCc3ccccc3)CC(=O)N2)cc1 (stereo not given)	1	-1	-9	-9	-7	-1
